Test results as given in ChEMBL document CHEMBL1146457, “Tetrahydrofuran lignans from Nectandra megapotamica with trypanocidal activity” (J Nat Prod, 2004).

How the values were obtained:
Trypanosoma cruzi [1] = assay: Antitrypanosomal activity against Trypanosoma cruzi Y trypomastigotes infected in mouse macrophage; format: functional, organism-based
Procedure, shortened: (§1)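 Trypomastigotes were harvested from mouse macrophage cultures, about 2 × 10^6 parasites/mL, in RPMI 1640 in 96-well plates. Compounds were dissolved in DMSO and diluted in blood to final 2.0, 8.0 and 32.0 µM, with 1% DMSO. Plates were incubated at 4 °C, and percent lysis was read by MTT colorimetry, in triplicate. Negative control: infected blood plus DMSO.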

Trypanosoma cruzi [2] = assay: Trypanocidal activity against Trypanosoma cruzi Y trypomastigotes infected in mouse macrophage at 8 uM; format: functional; procedure, shortened: as §1
Trypanosoma cruzi [3] = assay: Trypanocidal activity against Trypanosoma cruzi Y trypomastigotes infected in mouse macrophage at 2 uM; format: functional; procedure, shortened: as §1
Trypanosoma cruzi [4] = assay: Trypanocidal activity against Trypanosoma cruzi Y trypomastigotes infected in mouse macrophage at 32 uM; format: functional; procedure, shortened: as §1
Trypanosoma cruzi [5] = assay: Trypanocidal activity against Trypanosoma cruzi Y trypomastigotes infected in mouse macrophage at 250 ug/ml; format: functional, organism-based
Procedure, shortened: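 Positive-control wells had gentian violet at 250 µg/mL against trypomastigotes from mouse macrophage cultures, about 2 × 10^6 parasites/mL, in RPMI 1640 in blood. Incubation was at 4 °C, and percent lysis was measured by MTT colorimetric method, in triplicate.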

Compound	IC50 (Trypanosoma cruzi [1]) [µM]	Activity (Trypanosoma cruzi [2]) [%]	Activity (Trypanosoma cruzi [3]) [%]	Activity (Trypanosoma cruzi [4]) [%]	IC50 (Trypanosoma cruzi [5]) [µM]
COc1ccc([C@H]2O[C@@H](c3ccc(OC)c(OC)c3)[C@H](C)[C@@H]2C)cc1OC [GALGRAVIN]	4.4	56.3	44	59.9	
COc1ccc([C@H]2O[C@H](c3ccc(OC)c(OC)c3)[C@@H](C)[C@H]2C)cc1OC [GANSCHISANDRINE]	12.2	49.2	36.5	55.6	
COc1ccc([C@@H]2O[C@H](c3ccc4c(c3)OCO4)[C@@H](C)[C@@H]2C)cc1OC [CALOPIPTIN]	12.6	49.2	21.4	60.3	
CN(C)c1ccc(C(=C2C=CC(=[N+](C)C)C=C2)c2ccc(N(C)C)cc2)cc1 [GENTIAN VIOLET]					76

Now from value to molecule, other results behind:

IC50 (Trypanosoma cruzi [1]) [µM]	Compound	Activity (Trypanosoma cruzi [2]) [%]	Activity (Trypanosoma cruzi [3]) [%]	Activity (Trypanosoma cruzi [4]) [%]	IC50 (Trypanosoma cruzi [5]) [µM]
34.8	COc1cc([C@H]2O[C@@H](c3ccc(OC)c(OC)c3)[C@@H](C)[C@@H]2C)ccc1O [ARISTOLIGNIN]	46.8	34.2	47.6	
47.3	COc1cc([C@H]2O[C@@H](c3ccc(O)c(OC)c3)[C@H](C)[C@@H]2C)ccc1O [NECTANDRIN B]	25	23	48	
2.2	COc1ccc([C@@H]2O[C@H](c3ccc4c(c3)OCO4)[C@@H](C)[C@H]2C)cc1OC [MACHILIN G]	53.6	54.8	94	
17400	COc1cc([C@H]2O[C@@H](c3ccc(OC)c(OC)c3)[C@H](C)[C@@H]2C)ccc1O [NECTANDRIN A]	13.5	10.2	18	
